Smad3 inh: Smad3/FoxH1 peptide binding inhibitors, primary screen, biochemical, TR-FRET | TR-FRET Smad3/Dy647-FoxH1 peptide binding, europium anti-His | inhibition, % at 25 µM | 0.29% of 88,000 active;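 active = compounds that reduce the energy-transfer binding signal between the protein and its labelled peptide by more than half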;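 note: 0% = Smad3 plus labelled peptide maximal FRET and 100% = peptide-only background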
FAK inh: FAK kinase inhibitors, primary screen, biochemical; biochemical FAK kinase activity assay; inhibition, %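 (tested at 7 µM)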; 0.84% of 97,000 active; AID 727, 2007; in the data active = inhibition above about 19%;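 note: 0% = DMSO and 100% = reference compound high control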
Target sequence (Q05397 whole entry, looked up): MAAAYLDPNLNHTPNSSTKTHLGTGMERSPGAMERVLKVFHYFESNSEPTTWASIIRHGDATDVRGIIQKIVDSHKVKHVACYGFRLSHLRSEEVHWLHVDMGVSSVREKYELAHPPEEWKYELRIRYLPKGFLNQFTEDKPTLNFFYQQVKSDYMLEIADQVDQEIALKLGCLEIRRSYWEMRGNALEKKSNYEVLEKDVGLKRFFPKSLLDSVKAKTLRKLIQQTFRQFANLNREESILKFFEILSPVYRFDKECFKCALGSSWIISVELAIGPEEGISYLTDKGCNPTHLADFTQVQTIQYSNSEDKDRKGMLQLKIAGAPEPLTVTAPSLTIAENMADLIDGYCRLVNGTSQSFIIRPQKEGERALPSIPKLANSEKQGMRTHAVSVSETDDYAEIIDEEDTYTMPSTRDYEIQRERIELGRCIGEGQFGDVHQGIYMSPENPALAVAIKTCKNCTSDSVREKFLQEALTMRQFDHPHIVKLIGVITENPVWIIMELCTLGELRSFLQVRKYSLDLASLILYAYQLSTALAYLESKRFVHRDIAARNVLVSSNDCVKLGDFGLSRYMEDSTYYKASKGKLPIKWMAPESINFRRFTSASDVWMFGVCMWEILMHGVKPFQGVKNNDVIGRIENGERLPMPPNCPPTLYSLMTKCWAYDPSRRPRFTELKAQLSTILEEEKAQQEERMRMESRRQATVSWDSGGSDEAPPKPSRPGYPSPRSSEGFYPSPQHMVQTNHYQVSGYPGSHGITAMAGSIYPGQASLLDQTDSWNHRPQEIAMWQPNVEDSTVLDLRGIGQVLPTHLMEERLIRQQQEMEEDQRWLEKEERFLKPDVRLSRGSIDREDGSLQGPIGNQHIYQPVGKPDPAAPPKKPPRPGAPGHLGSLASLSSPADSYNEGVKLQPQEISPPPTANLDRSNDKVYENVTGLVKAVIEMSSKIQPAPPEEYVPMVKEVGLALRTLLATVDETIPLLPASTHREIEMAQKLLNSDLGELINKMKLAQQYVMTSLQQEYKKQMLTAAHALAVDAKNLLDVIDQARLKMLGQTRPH
ERa SRC1 inh: ERα–SRC-1 coactivator interaction inhibitors, primary screen, biochemical, TR-FRET, ERα LBD, estradiol-bound. Estrogen receptor (Homo sapiens), P03372. TR-FRET ER-alpha LBD / SRC-1 peptide. inhibition, % at 25.6 µM. 1.7% of 86,000 active; in the data active = inhibition above about 50%;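 note: 0% = receptor plus peptide control and 100% = peptide only without receptor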
Rev-RRE block: HIV-1 Rev-RRE binding inhibitors, primary screen, biochemical, FRET, protein-RNA interaction | P05866 | Rev peptide-RRE RNA binding | inhibition, % at 8 µM | 0.79% of 97,000 active;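 active = inhibition above the screen-wide mean plus 3 SD, cut at about 35% in these data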;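 note: 0% = median DMSO wells and 100% = median Neomycin B control wells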
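Test system: labelled RRE RNA duplex and labelled Rev peptide. Times: 5 min compound–RNA preincubation, then 15 min with peptide, 25 °C. Doses: single-dose 8 µM. Measured by: FRET, excitation 480 nm, emission 540 nm donor and 671 nm acceptor. Measure: % inhibition of FRET ratio versus controls.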
ERb SRC1 inh: inhibitors of ERβ-SRC1 coactivator interaction, primary screen, biochemical, TR-FRET, ERβ LBD, SRC-1 peptide; AID 633, 2007; 1.3% of 86,000 active; Estrogen receptor beta (Homo sapiens), Q92731; TR-FRET ER-beta LBD / SRC1-Cy5 peptide binding; receptor agonist-loaded with 1 µM estradiol; inhibition, % at 25.6 µM;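 active = compounds whose percent inhibition of the receptor-coactivator binding signal exceeds about 50% in the single-dose screen, limit read from the data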;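 note: 0% = receptor plus peptide wells without compound and 100% = peptide-only wells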
ERa SRC1 pot: enhancers of ERα–SRC-1 coactivator binding, primary screen, biochemical, TR-FRET, ERα LBD, low estradiol; Estrogen receptor (Homo sapiens), P03372; TR-FRET ERalpha-LBD/SRC-Cy5 coactivator binding, 2 h; 100 = basal binding, no effect; coactivator binding (% of control), % at 25.6 µM; 1.3% of 86,000 active; AID 639, 2007; in the data active = activity above about 200%;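 note: binding measured in presence of low estradiol as agonist stimulus; 0% = peptide alone without receptor and 100% = receptor with peptide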
The depositor's hits bear a star; [ ] = another dose, or the depositor's remark. Rows were chosen to be rich in hits. Some 4% of all compounds tested hit in one or more screens of this group.

COc1ccc(-c2cn3nc4c(nc3n2)CCCC4)cc1 was read as Smad3 inh 13.4, FAK inh 4.4, ERa SRC1 inh 4.1, Rev-RRE block 97.9*[fluorescence artefact?], ERb SRC1 inh -7.7 and ERa SRC1 pot 92.5.
`CC(C)CNc1nc(N)[nH]c(=O)c1NC=O` gave Smad3 inh -2.3.
Screening COc1ccc(-c2ccc(-c3noc(-c4ccccc4F)n3)c(OC)n2)cc1 returned Smad3 inh 6.0, FAK inh 1.4, ERa SRC1 inh 48.5, Rev-RRE block 6.6, ERb SRC1 inh 39.5 and ERa SRC1 pot 240.8*[fluorescence artefact?].
Screening Cc1cc2cc(CNC(=O)c3cccs3)ccc2n1C returned Smad3 inh 12.1, ERa SRC1 inh 74.8*[fluorescence artefact?], ERb SRC1 inh 46.8 and ERa SRC1 pot 64.6.
Screening Cc1ccc(C)c(C(=O)NCc2ccncc2)c1 returned Smad3 inh 8.4, FAK inh -2.1, ERa SRC1 inh 28.2, Rev-RRE block 7.4, ERb SRC1 inh 47.3 and ERa SRC1 pot 52.3.
For CCNC(=S)N/N=C1\C(=O)c2cccc3cccc1c23 the results were FAK inh 3.2 and Rev-RRE block 0.0.
`CCn1c(SCC(=O)O)nc2sc3c(c2c1=O)CCC3` gave Smad3 inh 16.0, FAK inh -1.4, ERa SRC1 inh 90.9*[fluorescence artefact?], Rev-RRE block -1.4, ERb SRC1 inh 91.5*[fluorescence artefact?] and ERa SRC1 pot 5.7.
For CC(=O)N(C(C)=O)c1ccc2nc(C)[nH]c(=O)c2c1 the results were Smad3 inh -1.6, FAK inh -0.3, ERa SRC1 inh 5.6, Rev-RRE block 3.1, ERb SRC1 inh -1.1 and ERa SRC1 pot 576.7*[fluorescence artefact?].
For Cc1sc2nc(SCC(=O)NCc3ccco3)n(-c3ccccc3)c(=O)c2c1C the results were Smad3 inh -55.7, FAK inh -41.2, ERa SRC1 inh 14.6, Rev-RRE block 0.1, ERb SRC1 inh 6.0 and ERa SRC1 pot 229.1*[fluorescence artefact?].
Nc1nonc1NC(=O)CSc1ncccc1C(=O)O was read as Smad3 inh 13.8, FAK inh -6.6, ERa SRC1 inh -1.7, Rev-RRE block -1.8, ERb SRC1 inh 63.8* and ERa SRC1 pot 100.9.
For O=C1CCC(c2ccccc2)=NN1c1nc2ccccc2s1 the results were Smad3 inh 18.3.
`COc1ccc(-c2c(C#N)c(SCC(N)=O)nc3c2CCCC3)cc1` gave Smad3 inh 7.5, FAK inh -0.7, ERa SRC1 inh 18.2, Rev-RRE block 8.0, ERb SRC1 inh 10.5 and ERa SRC1 pot 284.7*.
Screening COc1ccc2nc(-c3cccc(N)c3)[nH]c2c1 returned Smad3 inh 9.8, FAK inh 2.1, ERa SRC1 inh -2.0, Rev-RRE block 5.0, ERb SRC1 inh 2.8 and ERa SRC1 pot 110.8.
For COc1cc(OC)nc(NC(C)=O)n1 the results were Smad3 inh -14.2, FAK inh -0.1, ERa SRC1 inh -5.7, Rev-RRE block 10.2, ERb SRC1 inh -4.6 and ERa SRC1 pot 111.1.
N[C@@H](CSc1nc2ccccn2c1[N+](=O)[O-])C(=O)O was read as Smad3 inh -5.7.
`CC1CCN(CC(=O)N2c3ccccc3Sc3cc4ccccc4cc32)CC1` gave Smad3 inh 1.8.
Screening Nc1nc(Cl)cc(NCCO)n1 returned Smad3 inh 2.8.
For COC(=O)CSC1=NS(=O)(=O)c2ccccc21 the results were Smad3 inh 4.4, FAK inh -3.2, ERa SRC1 inh 25.9, Rev-RRE block 4.3, ERb SRC1 inh -5.2 and ERa SRC1 pot 69.2.
Screening CCN(CC)c1ccc2cc(C(N)=O)c(=O)oc2c1 returned Smad3 inh 3.0, FAK inh 13.1, ERa SRC1 inh -8.0, Rev-RRE block 41.3*, ERb SRC1 inh -9.7 and ERa SRC1 pot 98.5.
